Source: ChEMBL document CHEMBL5247578, “Effective synthesis of benzimidazoles-imidazo[1,2-a]pyrazine conjugates: A comparative study of mono-and bis-benzimidazoles for antitumor activity” (Eur J Med Chem, 2019)

Tests used:
Assay type in all cases: functional
[1] = system: OVCAR-8; experiment: Antiproliferative activity against human OVCAR-8 cells assessed as cell growth at 0.0001 M incubated for 48 hrs by SRB assay relative to control; settings: read-out: Activity
[2] = system: SK-OV-3; experiment: Antiproliferative activity against human SK-OV-3 cells assessed as cell growth at 0.00001 M incubated for 48 hrs by SRB assay relative to control; settings: read-out: Activity
[3] = system: HCC 2998; experiment: Antiproliferative activity against human HCC 2998 cells assessed as cell growth inhibition by measuring lethal concentration incubated for 48 hrs by sulforhodamine B assay; settings: read-out: LC50 (the source's name)
[4] = system: A549; experiment: Growth inhibition against human A549 cells assessed as total growth inhibitory concentration incubated for 48 hrs by sulforhodamine B assay
[5] = system: TK-10; experiment: Antiproliferative activity against human TK-10 cells assessed as cell growth at 0.0000001 M incubated for 48 hrs by SRB assay relative to control; settings: dose 100 nM, read-out: Activity
[6] = system: UO-31; experiment: Antiproliferative activity against human UO-31 cells assessed as cell growth at 0.00001 M incubated for 48 hrs by SRB assay relative to control; settings: read-out: Activity
[7] = system: NCI-H23; experiment: Antiproliferative activity against human NCI-H23 cells assessed as cell growth at 0.000001 M incubated for 48 hrs by SRB assay relative to control; settings: read-out: Activity
[8] = system: SNB-75; experiment: Antiproliferative activity against human SNB-75 cells assessed as cell growth at 0.0001 M incubated for 48 hrs by SRB assay relative to control; settings: read-out: Activity
[9] = system: CAKI-1; experiment: Growth inhibition against human CAKI-1 cells assessed as total growth inhibitory concentration incubated for 48 hrs by sulforhodamine B assay
[10] = system: SF-268; experiment: Antiproliferative activity against human SF-268 cells assessed as cell growth at 0.00001 M incubated for 48 hrs by SRB assay relative to control; settings: read-out: Activity
[11] = system: RPMI-8226; experiment: Antiproliferative activity against human RPMI-8226 cells assessed as cell growth at 0.0000001 M incubated for 48 hrs by SRB assay relative to control; settings: dose 100 nM, read-out: Activity
[12] = system: NCI-H460; experiment: Antiproliferative activity against human NCI-H460 cells assessed as cell growth at 0.0001 M incubated for 48 hrs by SRB assay relative to control; settings: read-out: Activity
[13] = system: DU-145; experiment: Antiproliferative activity against human DU-145 cells assessed as cell growth at 0.000001 M incubated for 48 hrs by SRB assay relative to control; settings: read-out: Activity
Method in brief: (§1)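 NCI-60 five-dose screen (10^-4 to 10^-8 M). Cells grown in RPMI 1640 with 5% FBS and 2 mM L-glutamine, plated at 5,000-40,000 cells/well and preincubated 24 h. Drug given from DMSO stock, then 48 h at 37 °C, 5% CO2. For adherent lines, cells fixed with cold TCA, SRB-stained and read at 515 nm. Percent growth taken against time-zero and untreated control.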

[14] = system: HOP-92; experiment: Growth inhibition against human HOP-92 cells assessed as total growth inhibitory concentration incubated for 48 hrs by sulforhodamine B assay
[15] = system: DU-145; experiment: Antiproliferative activity against human DU-145 cells assessed as cell growth at 0.0001 M incubated for 48 hrs by SRB assay relative to control; settings: read-out: Activity; method in brief: as §1
[16] = system: T47D; experiment: Antiproliferative activity against human T47D cells assessed as cell growth at 0.00001 M incubated for 48 hrs by SRB assay relative to control; settings: read-out: Activity
[17] = system: HCT-15; experiment: Growth inhibition against human HCT-15 cells incubated for 48 hrs by sulforhodamine B assay
[18] = system: LOX IMVI; experiment: Antiproliferative activity against human LOX IMVI cells assessed as cell growth at 0.000001 M incubated for 48 hrs by SRB assay relative to control; settings: read-out: Activity
[19] = system: NCI-H460; experiment: Antiproliferative activity against human NCI-H460 cells assessed as cell growth at 0.00001 M incubated for 48 hrs by SRB assay relative to control; settings: read-out: Activity
[20] = system: Hs-578T; experiment: Antiproliferative activity against human Hs-578T cells assessed as cell growth at 0.0001 M incubated for 48 hrs by SRB assay relative to control; settings: read-out: Activity
Method in brief: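 NCI-60 five-dose mode, 10^-4 to 10^-8 M in 10-fold steps. RPMI 1640, 5% FBS, 2 mM L-glutamine; 24 h preincubation, then 48 h drug exposure at 37 °C. Stocks in DMSO at 400× the top concentration, diluted in medium with gentamicin. TCA fixation, SRB staining, absorbance at 515 nm. Percent growth from time-zero (Tz), control (C) and test (Ti) readings.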

[21] = system: SN12C; experiment: Antiproliferative activity against human SN12C cells assessed as cell growth at 0.00001 M incubated for 48 hrs by SRB assay relative to control; settings: read-out: Activity
[22] = system: Malme-3M; experiment: Growth inhibition against human Malme-3M cells incubated for 48 hrs by sulforhodamine B assay
[23] = system: Malme-3M; experiment: Antiproliferative activity against human Malme-3M cells assessed as cell growth at 0.00000001 M incubated for 48 hrs by SRB assay relative to control; settings: dose 10 nM, read-out: Activity
[24] = system: SK-OV-3; experiment: Antiproliferative activity against human SK-OV-3 cells assessed as cell growth at 0.00000001 M incubated for 48 hrs by SRB assay relative to control; settings: dose 10 nM, read-out: Activity
[25] = system: SF-268; experiment: Antiproliferative activity against human SF-268 cells assessed as cell growth at 0.000001 M incubated for 48 hrs by SRB assay relative to control; settings: read-out: Activity
[26] = system: NCI-H522; experiment: Growth inhibition against human NCI-H522 cells incubated for 48 hrs by sulforhodamine B assay
[27] = system: TK-10; experiment: Antiproliferative activity against human TK-10 cells assessed as cell growth at 0.00001 M incubated for 48 hrs by SRB assay relative to control; settings: read-out: Activity
[28] = system: EKVX; experiment: Growth inhibition against human EKVX cells incubated for 48 hrs by sulforhodamine B assay
[29] = system: HCT-116; experiment: Antiproliferative activity against human HCT-116 cells assessed as cell growth at 0.00001 M incubated for 48 hrs by SRB assay relative to control; settings: read-out: Activity; method in brief: as §1
[30] = system: HOP-62; experiment: Antiproliferative activity against human HOP-62 cells assessed as cell growth at 0.00001 M incubated for 48 hrs by SRB assay relative to control; settings: read-out: Activity; method in brief: as §1
[31] = system: HOP-62; experiment: Antiproliferative activity against human HOP-62 cells assessed as cell growth at 0.0000001 M incubated for 48 hrs by SRB assay relative to control; settings: dose 100 nM, read-out: Activity; method in brief: as §1
[32] = system: SK-MEL-5; experiment: Antiproliferative activity against human SK-MEL-5 cells assessed as cell growth at 0.00000001 M incubated for 48 hrs by SRB assay relative to control; settings: dose 10 nM, read-out: Activity
[33] = system: EKVX; experiment: Antiproliferative activity against human EKVX cells assessed as cell growth at 0.00000001 M incubated for 48 hrs by SRB assay relative to control; settings: dose 10 nM, read-out: Activity; method in brief: as §1
[34] = system: NCI-H226; experiment: Antiproliferative activity against human NCI-H226 cells assessed as cell growth at 0.0000001 M incubated for 48 hrs by SRB assay relative to control; settings: dose 100 nM, read-out: Activity
[35] = system: NCI-H322M; experiment: Antiproliferative activity against human NCI-H322M cells assessed as cell growth at 0.0001 M incubated for 48 hrs by SRB assay relative to control; settings: read-out: Activity
[36] = system: KM12; experiment: Antiproliferative activity against human KM12 cells assessed as cell growth at 0.0001 M incubated for 48 hrs by SRB assay relative to control; settings: read-out: Activity

SMILES | growth at 100 µM [1] [%] | growth at 10 µM [2] [%] | CC50 [3] [nM] | TGI [4] [nM] | growth at 0.1 µM [5] [%] | growth at 10 µM [6] [%] | growth at 1 µM [7] [%] | growth at 100 µM [8] [%] | TGI [9] [nM] | growth at 10 µM [10] [%] | growth at 0.1 µM [11] [%] | growth at 100 µM [12] [%] | growth at 1 µM [13] [%] | TGI [14] [nM] | growth at 100 µM [15] [%] | growth at 10 µM [16] [%] | GI50 [17] [nM] | growth at 1 µM [18] [%] | growth at 10 µM [19] [%] | growth at 100 µM [20] [%] | further results
c1ccc(Cn2cnc3ccc(-c4nc(-c5ccc6c(c5)ncn6C5CCCCC5)cn5ccnc45)cc32)cc1 | -2 | -24 | 6120 | 4970 | 84 | -40 | 86 | -47 | > 100000 | 2 | 113 | -24 | 93 | 2620 | -8 | -2 | 1570 | 88 | -32 | 12 | growth at 10 µM [21]: -32%; GI50 [22]: 2540 nM; growth at 0.01 µM [23]: 92%; growth at 0.01 µM [24]: 84%; growth at 1 µM [25]: 82%; GI50 [26]: 2030 nM; growth at 10 µM [27]: 11%; GI50 [28]: 1750 nM; growth at 10 µM [29]: -74%; growth at 10 µM [30]: -15%; growth at 0.1 µM [31]: 86%; growth at 0.01 µM [32]: 101%; growth at 0.01 µM [33]: 89%; growth at 0.1 µM [34]: 103%; growth at 100 µM [35]: 14%; growth at 100 µM [36]: -7%
COc1ccc(-c2cn3ccnc3c(-c3ccc4ncn(C5CCCCC5)c4c3)n2)cc1 | 8 | -5 | > 100000 | > 100000 | 88 | 14 | 68 | 11 | > 100000 | 25 | 108 | 5 | 51 | > 100000 | 17 | -24 | 722 | 44 | 4 | -3 | growth at 10 µM [21]: 16%; GI50 [22]: 43100 nM; growth at 0.01 µM [23]: 100%; growth at 0.01 µM [24]: 87%; growth at 1 µM [25]: 65%; GI50 [26]: 424 nM; growth at 10 µM [27]: 13%; GI50 [28]: 3040 nM; growth at 10 µM [29]: -15%; growth at 10 µM [30]: -1%; growth at 0.1 µM [31]: 93%; growth at 0.01 µM [32]: 98%; growth at 0.01 µM [33]: 87%; growth at 0.1 µM [34]: 96%; growth at 100 µM [35]: 67%; growth at 100 µM [36]: 10%
